Results reported in ChEMBL document CHEMBL1629660, “Pharmacodynamics of tigecycline against phenotypically diverse Staphylococcus aureus isolates in a murine thigh model” (Antimicrob Agents Chemother, 2009).

Legend:
[1] = r2 for fT>MIC in community acquired methicillin-resistant Staphylococcus aureus isolate 156-infected neutropenic ICR mouse
[2] = r2 for fAUC/MIC in community acquired methicillin-resistant Staphylococcus aureus isolate 156-infected neutropenic ICR mouse
[3] = r2 for fCmax/MIC in community acquired methicillin-resistant Staphylococcus aureus isolate 144-infected neutropenic ICR mouse
[4] = fAUC/MIC in methicillin-sensitive Staphylococcus aureus ATCC 25923-infected neutropenic ICR mouse at stasis dose; assay type: functional
Procedure, shortened: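 Single-dose serum PK in infected neutropenic mice (sc 6.25–50 mg/kg; HPLC; two-compartment fit; AUC by trapezoidal rule; lower doses simulated). Free fraction from ultrafiltration of spiked mouse serum, in triplicate. Free exposures divided by modal MIC and plotted against 24-h log10 CFU change with a sigmoidal Emax model; EI50, EI80 and stasis values read from the fitted curves.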

`CN(C)c1cc(NC(=O)CNC(C)(C)C)c(O)c2c1C[C@H]1C[C@H]3[C@H](N(C)C)C(O)=C(C(N)=O)C(=O)[C@@]3(O)C(O)=C1C2=O` [TIGECYCLINE] showed a r2 [1] of 0.894%, a r2 [2] of 0.97 and a r2 [3] of 0.77. It also gave a fAUC/MIC [4] of 5.3.
